In brackets after ≈: the same amount, converted by molar mass.

Experimental findings from ChEMBL document CHEMBL4118216, “Adamantyl thioureas as soluble epoxide hydrolase inhibitors” (Bioorg Med Chem Lett, 2018) are described below.

Data set [1] can be described thus: Aqueous solubility of the compound in 0.1 M sodium phosphate buffer at pH 7.4. It is filed as physicochemical. The procedure, abridged: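 Solubility determined in 0.1 M sodium phosphate buffer, pH 7.4, with 1% DMSO present.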
Data set [2] deals with T1, Bifunctional epoxide hydrolase 2 (Homo sapiens, UniProt P34913).
T1 sequence (P34913 whole entry): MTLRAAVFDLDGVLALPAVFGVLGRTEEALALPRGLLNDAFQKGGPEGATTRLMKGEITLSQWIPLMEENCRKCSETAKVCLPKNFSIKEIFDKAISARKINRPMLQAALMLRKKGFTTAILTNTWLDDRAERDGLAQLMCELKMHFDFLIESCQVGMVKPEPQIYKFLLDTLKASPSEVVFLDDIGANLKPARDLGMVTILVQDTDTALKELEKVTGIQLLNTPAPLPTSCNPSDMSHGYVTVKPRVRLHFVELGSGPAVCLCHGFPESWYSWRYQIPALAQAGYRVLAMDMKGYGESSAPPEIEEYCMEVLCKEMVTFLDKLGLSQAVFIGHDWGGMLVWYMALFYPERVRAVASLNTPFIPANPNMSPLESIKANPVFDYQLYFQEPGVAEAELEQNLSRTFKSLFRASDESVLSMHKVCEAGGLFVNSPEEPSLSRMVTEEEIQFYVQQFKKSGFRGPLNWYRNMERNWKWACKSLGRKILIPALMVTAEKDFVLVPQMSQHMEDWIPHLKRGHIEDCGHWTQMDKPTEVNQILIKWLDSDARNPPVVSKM
The experiment in a line: Inhibition of recombinant human sEH expressed in baculovirus expression system using CMNPC as substrate preincubated for 5 mins followed by substrate addition measured for 10 mins by fluorescent based assay. The procedure, abridged:
(§1)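 Kinetic fluorescent assay giving IC50 values; each value is the mean of three separate experiments.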

Data set [3] deals with T2, Bifunctional epoxide hydrolase 2 (Mus musculus, UniProt P34914).
T2 sequence (P34914 whole entry): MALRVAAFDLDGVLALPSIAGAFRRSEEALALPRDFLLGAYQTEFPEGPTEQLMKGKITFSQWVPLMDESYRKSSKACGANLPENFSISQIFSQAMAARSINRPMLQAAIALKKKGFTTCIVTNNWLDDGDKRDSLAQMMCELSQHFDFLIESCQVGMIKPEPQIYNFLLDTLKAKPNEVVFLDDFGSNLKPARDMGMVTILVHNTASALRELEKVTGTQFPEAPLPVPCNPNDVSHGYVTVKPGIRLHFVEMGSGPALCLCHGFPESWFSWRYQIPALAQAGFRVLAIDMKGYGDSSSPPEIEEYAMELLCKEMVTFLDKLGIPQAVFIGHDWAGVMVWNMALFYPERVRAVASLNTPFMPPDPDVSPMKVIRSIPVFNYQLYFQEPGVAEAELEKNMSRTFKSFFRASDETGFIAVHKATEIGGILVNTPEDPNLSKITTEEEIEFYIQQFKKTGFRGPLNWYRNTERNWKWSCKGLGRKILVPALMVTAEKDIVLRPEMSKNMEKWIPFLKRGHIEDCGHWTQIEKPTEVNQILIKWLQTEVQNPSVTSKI
The experiment in a line: Inhibition of recombinant mouse sEH expressed in baculovirus expression system using CMNPC as substrate preincubated for 5 mins followed by substrate addition measured for 10 mins by fluorescent based assay. A digest of the protocol:
as §1

The target in data set [4] is T3, Bifunctional epoxide hydrolase 2 (Rattus norvegicus, UniProt P80299).
T3 sequence (P80299 whole entry): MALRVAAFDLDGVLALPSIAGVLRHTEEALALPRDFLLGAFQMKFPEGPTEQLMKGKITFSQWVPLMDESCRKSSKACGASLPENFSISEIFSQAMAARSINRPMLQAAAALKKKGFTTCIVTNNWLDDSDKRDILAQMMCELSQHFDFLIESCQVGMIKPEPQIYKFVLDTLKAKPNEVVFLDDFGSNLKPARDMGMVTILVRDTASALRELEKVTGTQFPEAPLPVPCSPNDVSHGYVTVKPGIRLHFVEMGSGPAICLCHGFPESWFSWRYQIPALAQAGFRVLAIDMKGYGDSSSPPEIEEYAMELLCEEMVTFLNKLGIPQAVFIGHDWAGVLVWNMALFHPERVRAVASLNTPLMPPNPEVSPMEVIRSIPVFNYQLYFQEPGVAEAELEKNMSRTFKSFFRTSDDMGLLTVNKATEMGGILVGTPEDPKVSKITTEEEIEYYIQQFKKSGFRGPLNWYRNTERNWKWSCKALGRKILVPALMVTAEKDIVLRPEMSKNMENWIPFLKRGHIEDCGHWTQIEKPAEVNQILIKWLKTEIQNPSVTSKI
As to the kind of experiment: Inhibition of rat sEH using CMNPC as substrate preincubated for 5 mins followed by substrate addition measured for 10 mins by fluorescent based assay. A digest of the protocol: as §1

`S=C(NCCCNC(=S)NC12CC3CC(CC(C3)C1)C2)NC12CC3CC(CC(C3)C1)C2`: the solubility in data set [1] fell in the range of 90 to 100 µM (≈ 41.5 to 46.1 µg/mL). The values for the IC50 in data set [2], in data set [3] and in data set [4] were 97.6 nM, 74.9 nM and 43.3 nM, respectively.

For `S=C(NCCc1ccccc1)NC1C2CC3CC(C2)CC1C3` (stereo not drawn), the solubility in data set [1] was 20 to 30 µM (≈ 6.29 to 9.43 µg/mL). Besides, the figures for the IC50 in data set [2], in data set [3] and in data set [4] were 8.2 nM, 108 nM and 78.3 nM, respectively.

`S=C(NCc1ccccc1)NC1C2CC3CC(C2)CC1C3` (stereo not drawn) gave a solubility in data set [1] of 65 to 75 µM (≈ 19.5 to 22.5 µg/mL). Also, the IC50 in data set [2] was 34 nM; in data set [3], 61 nM; in data set [4], 60.3 nM.

`S=C(NCCCCCNC(=S)NC12CC3CC(CC(C3)C1)C2)NC12CC3CC(CC(C3)C1)C2` yielded a solubility in data set [1] of 80 to 90 µM (≈ 39.1 to 44 µg/mL). Further, the IC50 in data set [2] turned out to be 21.1 nM; in data set [3], 36.2 nM; in data set [4], 46.1 nM.

Take `S=C(NCCCCNC(=S)NC12CC3CC(CC(C3)C1)C2)NC12CC3CC(CC(C3)C1)C2`: in data set [1], the solubility was 90 to 100 µM (≈ 42.7 to 47.5 µg/mL). For the same molecule, the half-maximal inhibitory concentration (IC50) in data set [2] came out at 90.8 nM; in data set [3] it was 130 nM; in data set [4], 123 nM.

With `S=C(Nc1ccccc1)NC1C2CC3CC(C2)CC1C3` (stereo not drawn), the solubility in data set [1] fell in the range of 70 to 80 µM (≈ 20.1 to 22.9 µg/mL). Further, the half-inhibitory concentration (IC50) in data set [2] was 229 nM; in data set [3], 408 nM; in data set [4] it was 356 nM.

For `S=C(NCCCCCCNC(=S)NC12CC3CC(CC(C3)C1)C2)NC12CC3CC(CC(C3)C1)C2`, the solubility in data set [1] lay in the range of 70 to 80 µM (≈ 35.2 to 40.2 µg/mL). For the same molecule, the half-inhibitory concentration (IC50) came to 7.7 nM in data set [2], 50.6 nM in data set [3] and 61.6 nM in data set [4].

The solubility is how much of the substance goes into solution per volume. As usually defined, the IC50 is the concentration at which inhibition is half-maximal.
